Shown are actives, neighbours in structure and some others; about 3.4% of the full set was active somewhere.
TAAR1 ag = human TAAR1 agonists, primary screen, Fluo-8 calcium fluorescence, CHO RD-HGA16 cells; Trace amine-associated receptor 1 (Homo sapiens), Q96RJ0; vehicle wells 0%, saturating PEA agonist 100%; activation, % at 3 µM; 360,000 tested, 0.99% active;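 active = activation above the mean activation of all test compounds in the run plus 3 SD, cut at about 38% in these data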
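test system = CHO RD-HGA16 cells carrying human TAAR1 plus Gα16 | schedule = 17-24 h seeding, 75 min 37 °C dye, 30 min RT | compound dosing = 3 µM single concentration | control set = DMSO and PEA EC100 | replicates = n 1 | signal = Fluo-8 fluorescence, 5 s baseline then 140 s kinetic read | measure = percent activation vs PEA EC100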
TRPN1 ag = zebrafish TRPN1 channel agonists, primary screen, cell-based, HEK293, calcium fluorescence; transient receptor potential cation channel N1 (TRPN1/NompC), Danio rerio; AID 1424, 2008; activation, % at 3 µM; HEK293 zebrafish TRPN1-YFP, Fluo-8 calcium fluorescence; 100% = response to 87 µM carbachol; 220,000 tested, 0.18% active;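 active = activation above its plate's cutoff, the mean activation of test wells on that plate plus 3 SD, cut at about 19% in these data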;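 note: 0% = DMSO alone and 100% = 87 µM carbachol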
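System: zebrafish TRPN1-YFP in HEK293 cells / Dosing: 3 µM single point / Timing: dye loading 1 h at 37 °C, then 30 min room temperature / Signal: Fluo-8 calcium fluorescence, excitation 470-495 nm, emission 515-575 nm / Read-out basis: percent activation from peak over basal fluorescence ratio, control-normalized / Control set: high carbachol 87 µM, low DMSO alone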
LANA-H2A inh = blockers of LANA interaction with H2A/H2B – biochemical, FP readout, HTS, primary screen; cell-free LANA-H2A/H2B peptide, fluorescence polarization; inhibition, % (concentration not given with the values); 320,000 tested, 0.6% active; AID 2629, 2010; in the data active = inhibition mostly above about 10%, no sharp cut-off; inactive = mostly below about 6.7%
TAAR1 antag = human TAAR1 antagonists, primary screen, Fluo-8 calcium fluorescence, CHO RD-HGA16 cells; Trace amine-associated receptor 1 (Homo sapiens), Q96RJ0; antagonist; inhibition, % at 3 µM; 360,000 tested, 1.5% active;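 active = inhibition above a per-plate cutoff, the mean inhibition of test compounds on that plate plus 3 SD, cut at about 49% in these data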;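 note: 0% = DMSO plus EC80 beta-PEA response and 100% = DMSO alone without agonist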
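Test system – hTAAR1-expressing CHO RD-HGA16 cells, Gα16-coupled · Also added – β-PEA at EC80 concentration, post-compound challenge · Compound – 3 µM, single point · Incubation – dye loading 75 min at 37 °C, then 30 min room temperature · Measured by – Fluo-8 intracellular calcium dye fluorescence, real-time kinetic reads · Benchmarks – vehicle and agonist controls · Replicates – singlicate, one well per test compound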
TRPML3 agonist = human TRPML3 channel agonists, primary screen, cell-based, HEK293 TRPML3-YFP, Fluo-8 calcium fluorescence, 3 µM; activation, % at 3 µM; Mucolipin-3 (Homo sapiens), Q8TDD5; 100% = the carbachol control signal; 220,000 tested, 0.29% active;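 active = activation above its plate's cutoff, the mean activation of the plate's test wells plus 3 SD, cut at about 12% in these data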;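 note: 0% = DMSO only wells and 100% = carbachol wells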
Target sequence (Q8TDD5 whole entry, looked up): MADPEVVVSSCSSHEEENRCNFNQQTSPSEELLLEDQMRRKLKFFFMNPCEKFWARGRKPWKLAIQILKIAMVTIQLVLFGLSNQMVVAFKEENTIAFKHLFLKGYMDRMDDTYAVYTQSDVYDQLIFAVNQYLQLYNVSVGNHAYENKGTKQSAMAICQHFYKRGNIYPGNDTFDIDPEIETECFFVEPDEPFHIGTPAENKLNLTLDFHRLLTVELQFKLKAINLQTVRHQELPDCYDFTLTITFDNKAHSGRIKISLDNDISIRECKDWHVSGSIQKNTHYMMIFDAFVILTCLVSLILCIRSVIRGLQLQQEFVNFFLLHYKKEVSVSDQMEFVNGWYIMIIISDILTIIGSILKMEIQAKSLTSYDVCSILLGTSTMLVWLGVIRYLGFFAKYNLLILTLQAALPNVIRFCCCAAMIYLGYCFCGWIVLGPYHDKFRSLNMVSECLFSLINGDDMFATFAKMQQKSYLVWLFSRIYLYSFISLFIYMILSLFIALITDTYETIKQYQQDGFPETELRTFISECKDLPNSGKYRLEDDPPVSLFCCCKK
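Material: HEK293 cells stably carrying human TRPML3-YFP; compound dosing: single dose, 3 µM final nominal compound, 0.3% DMSO final; incubation: 1-h 37 °C dye load, 5-s basal, 120-s post-compound reads; technique: Fluo-8 intracellular calcium fluorescence, excitation 470-495 nm, emission 515-575 nm; read-out basis: percent activation from peak-to-basal fluorescence ratio, scaled between DMSO and carbachol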
GPR7 antagonist = GPR7 receptor antagonists, primary screen, cell-based, fluorescence, single concentration | AID 1861, 2009 | GPR7-expressing cells, fluorescence antagonist assay | inhibition, % at 4.4 µM | 290,000 tested, 1.1% active | Neuropeptides B/W receptor type 1 (Homo sapiens), P48145; in the data active = inhibition above about 16%, passing the limit was not always enough;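 note: cells stimulated with the agonist NPW; 0% = agonist with vehicle and 100% = vehicle without agonist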
GPR7 antag cf = GPR7 receptor antagonists, confirmation, cell-based, fluorescence, single concentration | shares compounds with GPR7 antagonist | GPR7-expressing cells, calcium fluorescence antagonist mode | inhibition, % at 4.4 µM | 2,400 tested, 52% active; in the data active = inhibition above about 24%;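 note: stimulated with the GPR7 agonist NPW; 0% = agonist plus vehicle and 100% = vehicle alone without agonist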
MCHR1 antag = MCHR1 antagonists in cells, counter-screen for GPR7 antagonist project, cell-based, fluorescence, human | shares compounds with GPR7 antagonist | MCHR1-expressing cells, fluorescence antagonist assay | inhibition, % at 4.4 µM | 2,400 tested, 62% active | AID 2148, 2009; in the data active = inhibition above about 22%;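 note: 0% = vehicle with agonist and 100% = vehicle without agonist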
Starred values were filed as active, the others as inactive; / = not tested or not shown.

SMILES	TAAR1 ag	TRPN1 ag	LANA-H2A inh	TAAR1 antag	TRPML3 agonist	GPR7 antagonist	GPR7 antag cf	MCHR1 antag
Cc1cccc(-c2cc(NCCc3cccnc3)n3nccc3n2)c1	2	/	/	-6	/	/	/	/
O=C(CN1CCN(S(=O)(=O)c2ccccc2C(F)(F)F)CC1)NCc1cccs1	2	/	3	-9	/	/	/	/
CC(=O)N1CCN(CC(=O)Nc2ccc3c(c2)CCC3)CC1	3	-1	0	11	0	23*	-10	-1
COC(=O)c1nc(C(=O)OC)c(C(=O)OC)nc1C(=O)OC	6	1	-3	1	1	-10	/	/
COc1ccc(OCC(=O)Nc2ccccc2C(=O)NC2CC2)cc1	13	/	-2	18	/	/	/	/
CC1CCCC(C)N1C(=O)COC(=O)COc1ccc(C#N)cc1 (stereo not given)	8	/	-5	-17	/	/	/	/
C=CCN1C(=O)S/C(=C/c2ccc(Sc3nc4ccccc4[nH]3)o2)C1=O	18	5	-2	39	3	54*	37*	75*
CCn1c(SCc2ccccc2)nnc1-c1ccc(S(=O)(=O)N2CCCCC2)cc1	9	6	0	21	1	33*	19	33*
COc1ccc(N2CCN(CC(=O)Nc3sccc3C#N)CC2)cc1	1	0	1	26	0	24*	34*	36*
Cc1ccc(C)c(N2CCN(CCCNC(=O)CCC(=O)N3CCOc4ccc(Cl)cc43)CC2)c1	9	/	3	3	/	29*	50*	79*
C=CCOc1cccc(C(=O)/C=C2/C(=O)Nc3ccccc32)c1	2	/	-1	24	/	43*	65*	81*
CC(C)N(C(C)C)S(=O)(=O)c1ccc(N2CCc3ccccc3C2)nc1	5	/	1	1	/	21*	16	63*
O=c1[nH]c2cc3c(cc2cc1CN(Cc1ccco1)C(=S)NCCCN1CCOCC1)OCCO3	0	2	0	11	0	100*	4	-3
COc1ccc(C2=NOC(C(=O)NCc3ccccn3)C2)cc1 (stereo not given)	1	0	2	8	1	18	/	/
O=S(=O)(N/N=C1/CCCc2ccccc21)c1ccc(Br)cc1	10	0	3	-7	0	9	/	/
CCC(C)c1ccc(N(C(=O)c2ccco2)C(C(=O)NC2CCCC2)c2cccnc2)cc1 (stereo not given)	10	/	1	-8	/	51*	22	14
CC(C)n1cc(CN2CCCC(C(=O)Nc3cccc(-c4cc5ccccc5[nH]4)c3)C2)cn1 (stereo not given)	40*	/	-1	35	/	27*	42*	56*
Cc1ccc(NC(=S)NC2CCSc3ccccc32)cc1 (stereo not given)	-3	/	-17	19	/	34*	2	39*
COc1ccccc1-n1c(=O)oc2ccc(Cl)cc2c1=O	6	24*	1	11	12*	28*	-12	-1
CCN(CC)CCNC(=O)c1ccc(NC(=O)c2cn(-c3ccccc3)nc2-c2cccs2)cc1	11	5	2	24	2	22*	35*	45*
O=C(CC1SC(=Nc2ccccc2)N(CCO)C1=O)Nc1ccccc1 (stereo not given)	3	3	-3	6	1	4	/	/
Cc1nc2ccc([N+](=O)[O-])cc2c(=O)n1Cc1ccc(Br)cc1	1	/	0	12	/	22	/	/
Cc1nnc(NCc2n[nH]c(=O)c3ccccc23)c2ccccc12	8	0	-8	-10	0	22*	6	-7
Brc1ccc(-c2nc3c4ccccc4ccn3c2Cc2ccccc2)cc1	8	/	/	-18	/	/	/	/
COc1ccc(CCNC(=O)C2CC3Cn4c(nc5cc(Cl)c(Cl)cc54)C3N2C)cc1 (stereo not given)	8	/	-4	16	/	/	/	/
SMILES	TAAR1 ag	TRPN1 ag	LANA-H2A inh	TAAR1 antag	TRPML3 agonist	GPR7 antagonist	GPR7 antag cf	MCHR1 antag
O=C(COC(=O)c1ccc(F)c([N+](=O)[O-])c1)NC(=O)NCc1ccccc1	6	/	-2	-3	/	/	/	/
Cn1cnc([N+](=O)[O-])c1Sc1ccc(C(C)(C)C)cc1	42*	8	-7	28	3	27*	38*	26*
COc1ccc(C(CC(=O)NCc2ccccc2)C(C)C)cc1 (stereo not given)	2	-2	2	-21	0	11	/	/
CCc1noc(C)c1C(=O)Nc1ccc(C(F)(F)F)cc1	4	/	2	-15	/	3	/	/
O=C1C2C3C=CC(C3)C2C(=O)N1c1ccc(-c2nc3ccccc3o2)cc1 (stereo not given)	5	0	2	2	0	40*	12	1
CN1CCCCC(NC(=O)c2ccc(F)cc2)C1=O (stereo not given)	1	/	/	-3	/	/	/	/
COC(=O)c1ccc(OCC2c3cc(OC)c(OC)cc3CCN2C(C)=O)cc1 (stereo not given)	2	0	-4	-11	1	19	/	/
CC(NC(=O)c1cc(COc2ccc(-n3cncn3)cc2)on1)c1ccc(F)cc1 (stereo not given)	4	/	/	-11	/	/	/	/
O=C(NCc1ccco1)c1ccc2sc([C@H]3C[C@H](O)[C@@H](CO)O3)nc2c1	4	/	/	-32	/	/	/	/
CN1C(=O)C(=C2CCCCCC2)SC1=S	16	0	-1	-20	0	31*	-6	-3
CCCc1noc2c1/C(=N\O)CC(c1ccccc1)C2 (stereo not given)	-2	-1	4	-6	-1	23*	41*	23*
Cc1ccc(NC(=O)c2ccccc2F)cc1S(=O)(=O)N1CCCCCC1	-1	2	1	-4	0	22*	-10	54*
COc1cccc(CNCCc2c[nH]c3ccccc23)c1OCc1ccc(F)cc1	28	2	1	32	1	25*	46*	65*
Oc1ccc(Nc2nnc(-c3ccc(O)cc3)c3ccccc23)cc1	-1	0	1	-14	1	39*	54*	62*
